Test results reported in ChEMBL document CHEMBL4689842, “EUbOPEN Chemogenomics Library wave 1” (2021).

System: HEK-293T
Experiment: Multiplex assay against HEK293T;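 on Population Tubulin-Different-Phenotype (%): share of the cells with healthy nuclei that show this phenotype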
Type: toxicity, cell-based
Conditions: human
In short: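 Per cents of healthy-nucleus cells form the tubulin, mitochondrial-mass and membrane-permeability phenotype values. Live cells were stained at seeding with Hoechst33342, BioTracker Green Microtubule Cytoskeleton Dye, MitoTracker Red and Annexin V Alexa Fluor 680. After compound addition they were imaged on a CQ1 microscope at 37°C and 5% CO2, and CellPathfinder machine-learning gating split them into Hoechst high-intensity objects or normal cells, normal cells into healthy, pyknosed or fragmented nuclei, and pyknosed cells into mitotic or apoptotic.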

[1] = 12 h, 1 µM, compound concentration 1 uM, replicate 1
[2] = 12 h, 1 µM, compound concentration 1 uM, replicate 2
[3] = 12 h, 10 µM, compound concentration 10 uM, replicate 1
[4] = 12 h, 10 µM, compound concentration 10 uM, replicate 2
[5] = 24 h, 1 µM, compound concentration 1 uM, replicate 1
[6] = 24 h, 1 µM, compound concentration 1 uM, replicate 2
[7] = 24 h, 10 µM, compound concentration 10 uM, replicate 1
[8] = 24 h, 10 µM, compound concentration 10 uM, replicate 2
[9] = 48 h, 1 µM, compound concentration 1 uM, replicate 1
[10] = 48 h, 1 µM, compound concentration 1 uM, replicate 2
[11] = 48 h, 10 µM, compound concentration 10 uM, replicate 1
[12] = 48 h, 10 µM, compound concentration 10 uM, replicate 2

Question: With `CCCS(=O)(=O)c1nc(NC2CC2)cc(-c2ccc3c(ccn3C3CC(C)(C)NC(C)(C)C3)c2)n1` as the molecule, how does the “Population Apoptotic (%)” value [1] read?
Answer: 58%

Question: And the “Population Fragmented Nuclei (%)” value [1]?
Answer: 8%

Question: And the “Population Healthy Nuclei (%)” value [1]?
Answer: 37%

Question: What about the “Population Hoechst High Intensity Objects (%)” value [1] of the same molecule?
Answer: 13%

Question: What about the “Population Membrane Permeable-Phenotype (%)” value [1] of the same molecule?
Answer: 4%

Question: What about the “Population Mitochondria Different-Phenotype (%)” value [1] of the same molecule?
Answer: 86%

Question: What about the “Population Mitotic Cells (%)” value [1] of the same molecule?
Answer: 41%

Question: And the “Population Normal (%)” value [1]?
Answer: 86%

Question: And the “Population Pyknosed Nuclei (%)” value [1]?
Answer: 53%

Question: And the “Population Tubulin-Different-Phenotype (%)” value [1]?
Answer: 80%

Question: And the “Total Cell Count” value [1]?
Answer: 351

Question: What about the “Population Apoptotic (%)” value [2] of the same molecule?
Answer: 18%

Question: And the “Population Fragmented Nuclei (%)” value [2]?
Answer: 11%

Question: What about the “Population Healthy Nuclei (%)” value [2] of the same molecule?
Answer: 24%

Question: And the “Population Hoechst High Intensity Objects (%)” value [2]?
Answer: 7%

Question: What about the “Population Membrane Permeable-Phenotype (%)” value [2] of the same molecule?
Answer: 12%

Question: And the “Population Mitochondria Different-Phenotype (%)” value [2]?
Answer: 51%

Question: And the “Population Mitotic Cells (%)” value [2]?
Answer: 81%

Question: What about the “Population Normal (%)” value [2] of the same molecule?
Answer: 92%

Question: What about the “Population Pyknosed Nuclei (%)” value [2] of the same molecule?
Answer: 64%

Question: What about the “Population Tubulin-Different-Phenotype (%)” value [2] of the same molecule?
Answer: 45%

Question: And the “Total Cell Count” value [2]?
Answer: 137

Question: And the “Population Apoptotic (%)” value [3]?
Answer: 65%

Question: And the “Population Fragmented Nuclei (%)” value [3]?
Answer: 63%

Question: What about the “Population Healthy Nuclei (%)” value [3] of the same molecule?
Answer: 3%

Question: What about the “Population Hoechst High Intensity Objects (%)” value [3] of the same molecule?
Answer: 9%

Question: And the “Population Membrane Permeable-Phenotype (%)” value [3]?
Answer: 16%

Question: And the “Population Mitochondria Different-Phenotype (%)” value [3]?
Answer: 16%

Question: What about the “Population Mitotic Cells (%)” value [3] of the same molecule?
Answer: 34%

Question: And the “Population Normal (%)” value [3]?
Answer: 90%

Question: And the “Population Pyknosed Nuclei (%)” value [3]?
Answer: 33%

Question: And the “Population Tubulin-Different-Phenotype (%)” value [3]?
Answer: 16%

Question: What about the “Total Cell Count” value [3] of the same molecule?
Answer: 650

Question: And the “Population Apoptotic (%)” value [4]?
Answer: 74%

Question: And the “Population Fragmented Nuclei (%)” value [4]?
Answer: 24%

Question: What about the “Population Healthy Nuclei (%)” value [4] of the same molecule?
Answer: 1%

Question: And the “Population Hoechst High Intensity Objects (%)” value [4]?
Answer: 10%

Question: And the “Population Membrane Permeable-Phenotype (%)” value [4]?
Answer: 0%

Question: And the “Population Mitochondria Different-Phenotype (%)” value [4]?
Answer: 100%

Question: What about the “Population Mitotic Cells (%)” value [4] of the same molecule?
Answer: 25%

Question: And the “Population Normal (%)” value [4]?
Answer: 89%

Question: What about the “Population Pyknosed Nuclei (%)” value [4] of the same molecule?
Answer: 74%

Question: What about the “Population Tubulin-Different-Phenotype (%)” value [4] of the same molecule?
Answer: 100%

Question: What about the “Total Cell Count” value [4] of the same molecule?
Answer: 274

Question: What about the “Population Apoptotic (%)” value [5] of the same molecule?
Answer: 60%

Question: And the “Population Fragmented Nuclei (%)” value [5]?
Answer: 10%

Question: What about the “Population Healthy Nuclei (%)” value [5] of the same molecule?
Answer: 37%

Question: What about the “Population Hoechst High Intensity Objects (%)” value [5] of the same molecule?
Answer: 14%

Question: What about the “Population Membrane Permeable-Phenotype (%)” value [5] of the same molecule?
Answer: 2%

Question: And the “Population Mitochondria Different-Phenotype (%)” value [5]?
Answer: 79%

Question: And the “Population Mitotic Cells (%)” value [5]?
Answer: 39%

Question: And the “Population Normal (%)” value [5]?
Answer: 85%

Question: What about the “Population Pyknosed Nuclei (%)” value [5] of the same molecule?
Answer: 52%

Question: What about the “Population Tubulin-Different-Phenotype (%)” value [5] of the same molecule?
Answer: 80%

Question: What about the “Total Cell Count” value [5] of the same molecule?
Answer: 345

Question: What about the “Population Apoptotic (%)” value [6] of the same molecule?
Answer: 31%

Question: And the “Population Fragmented Nuclei (%)” value [6]?
Answer: 11%

Question: And the “Population Healthy Nuclei (%)” value [6]?
Answer: 34%

Question: What about the “Population Hoechst High Intensity Objects (%)” value [6] of the same molecule?
Answer: 7%

Question: And the “Population Membrane Permeable-Phenotype (%)” value [6]?
Answer: 11%

Question: And the “Population Mitochondria Different-Phenotype (%)” value [6]?
Answer: 66%

Question: And the “Population Mitotic Cells (%)” value [6]?
Answer: 68%

Question: And the “Population Normal (%)” value [6]?
Answer: 92%

Question: And the “Population Pyknosed Nuclei (%)” value [6]?
Answer: 53%

Question: What about the “Population Tubulin-Different-Phenotype (%)” value [6] of the same molecule?
Answer: 71%

Question: And the “Total Cell Count” value [6]?
Answer: 140

Question: What about the “Population Apoptotic (%)” value [7] of the same molecule?
Answer: 60%

Question: What about the “Population Fragmented Nuclei (%)” value [7] of the same molecule?
Answer: 63%

Question: And the “Population Healthy Nuclei (%)” value [7]?
Answer: 3%

Question: And the “Population Hoechst High Intensity Objects (%)” value [7]?
Answer: 11%

Question: What about the “Population Membrane Permeable-Phenotype (%)” value [7] of the same molecule?
Answer: 26%

Question: What about the “Population Mitochondria Different-Phenotype (%)” value [7] of the same molecule?
Answer: 5%

Question: And the “Population Mitotic Cells (%)” value [7]?
Answer: 39%

Question: And the “Population Normal (%)” value [7]?
Answer: 88%

Question: What about the “Population Pyknosed Nuclei (%)” value [7] of the same molecule?
Answer: 32%

Question: What about the “Population Tubulin-Different-Phenotype (%)” value [7] of the same molecule?
Answer: 10%

Question: What about the “Total Cell Count” value [7] of the same molecule?
Answer: 639

Question: And the “Population Apoptotic (%)” value [8]?
Answer: 88%

Question: What about the “Population Fragmented Nuclei (%)” value [8] of the same molecule?
Answer: 29%

Question: And the “Population Healthy Nuclei (%)” value [8]?
Answer: 4%

Question: What about the “Population Hoechst High Intensity Objects (%)” value [8] of the same molecule?
Answer: 10%

Question: What about the “Population Membrane Permeable-Phenotype (%)” value [8] of the same molecule?
Answer: 11%

Question: What about the “Population Mitochondria Different-Phenotype (%)” value [8] of the same molecule?
Answer: 33%

Question: And the “Population Mitotic Cells (%)” value [8]?
Answer: 12%

Question: And the “Population Normal (%)” value [8]?
Answer: 89%

Question: And the “Population Pyknosed Nuclei (%)” value [8]?
Answer: 66%

Question: And the “Population Tubulin-Different-Phenotype (%)” value [8]?
Answer: 88%

Question: And the “Total Cell Count” value [8]?
Answer: 249

Question: And the “Population Apoptotic (%)” value [9]?
Answer: 54%

Question: And the “Population Fragmented Nuclei (%)” value [9]?
Answer: 15%

Question: And the “Population Healthy Nuclei (%)” value [9]?
Answer: 47%

Question: And the “Population Hoechst High Intensity Objects (%)” value [9]?
Answer: 17%

Question: And the “Population Membrane Permeable-Phenotype (%)” value [9]?
Answer: 7%

Question: What about the “Population Mitochondria Different-Phenotype (%)” value [9] of the same molecule?
Answer: 58%

Question: And the “Population Mitotic Cells (%)” value [9]?
Answer: 45%

Question: What about the “Population Normal (%)” value [9] of the same molecule?
Answer: 82%

Question: What about the “Population Pyknosed Nuclei (%)” value [9] of the same molecule?
Answer: 37%

Question: And the “Population Tubulin-Different-Phenotype (%)” value [9]?
Answer: 79%

Question: What about the “Total Cell Count” value [9] of the same molecule?
Answer: 417

Question: What about the “Population Apoptotic (%)” value [10] of the same molecule?
Answer: 28%

Question: What about the “Population Fragmented Nuclei (%)” value [10] of the same molecule?
Answer: 9%

Question: What about the “Population Healthy Nuclei (%)” value [10] of the same molecule?
Answer: 61%

Question: What about the “Population Hoechst High Intensity Objects (%)” value [10] of the same molecule?
Answer: 5%

Question: And the “Population Membrane Permeable-Phenotype (%)” value [10]?
Answer: 12%

Question: What about the “Population Mitochondria Different-Phenotype (%)” value [10] of the same molecule?
Answer: 32%

Question: And the “Population Mitotic Cells (%)” value [10]?
Answer: 71%

Question: And the “Population Normal (%)” value [10]?
Answer: 94%

Question: What about the “Population Pyknosed Nuclei (%)” value [10] of the same molecule?
Answer: 29%

Question: And the “Population Tubulin-Different-Phenotype (%)” value [10]?
Answer: 64%

Question: What about the “Total Cell Count” value [10] of the same molecule?
Answer: 226

Question: What about the “Population Apoptotic (%)” value [11] of the same molecule?
Answer: 69%

Question: What about the “Population Fragmented Nuclei (%)” value [11] of the same molecule?
Answer: 67%

Question: And the “Population Healthy Nuclei (%)” value [11]?
Answer: 3%

Question: What about the “Population Hoechst High Intensity Objects (%)” value [11] of the same molecule?
Answer: 11%

Question: And the “Population Membrane Permeable-Phenotype (%)” value [11]?
Answer: 31%

Question: What about the “Population Mitochondria Different-Phenotype (%)” value [11] of the same molecule?
Answer: 0%

Question: What about the “Population Mitotic Cells (%)” value [11] of the same molecule?
Answer: 30%

Question: And the “Population Normal (%)” value [11]?
Answer: 88%

Question: What about the “Population Pyknosed Nuclei (%)” value [11] of the same molecule?
Answer: 29%

Question: And the “Population Tubulin-Different-Phenotype (%)” value [11]?
Answer: 0%

Question: What about the “Total Cell Count” value [11] of the same molecule?
Answer: 663

Question: And the “Population Apoptotic (%)” value [12]?
Answer: 87%

Question: What about the “Population Fragmented Nuclei (%)” value [12] of the same molecule?
Answer: 36%

Question: What about the “Population Healthy Nuclei (%)” value [12] of the same molecule?
Answer: 19%

Question: What about the “Population Hoechst High Intensity Objects (%)” value [12] of the same molecule?
Answer: 9%

Question: And the “Population Membrane Permeable-Phenotype (%)” value [12]?
Answer: 6%

Question: And the “Population Mitochondria Different-Phenotype (%)” value [12]?
Answer: 65%

Question: What about the “Population Mitotic Cells (%)” value [12] of the same molecule?
Answer: 12%

Question: What about the “Population Normal (%)” value [12] of the same molecule?
Answer: 90%

Question: And the “Population Pyknosed Nuclei (%)” value [12]?
Answer: 44%

Question: What about the “Population Tubulin-Different-Phenotype (%)” value [12] of the same molecule?
Answer: 93%

Question: What about the “Total Cell Count” value [12] of the same molecule?
Answer: 253
